Source: publication PMC10926215 (The Journal of Biological Chemistry, 2024)
Square brackets hold non-standard residues; d marks the D form. Peptide text beside a SMILES is read from it. pS = N[C@@H](COP(=O)(O)O)C(=O)O

What was measured:
[1] = tested on: PDE8A–14-3-3ζ interaction; assay: Co-immunoprecipitation of PDE8A with HA-14-3-3ζ in treated HEK293T cells; assay type: cell-based, human; conditions: for change of PDE8A–14-3-3ζ interaction, PKC activator/inhibitor: 1 μM, Fig. 3B
[2] = tested on: PDE8A; conditions: background statement; ref not stated; cited from earlier work
[3] = target: T1, 14-3-3ζ protein (Homo sapiens, UniProt P63104); assay: 31P NMR titration of KA14P with 14-3-3ζ protein; assay type: binding
T1 sequence (P63104 1-245): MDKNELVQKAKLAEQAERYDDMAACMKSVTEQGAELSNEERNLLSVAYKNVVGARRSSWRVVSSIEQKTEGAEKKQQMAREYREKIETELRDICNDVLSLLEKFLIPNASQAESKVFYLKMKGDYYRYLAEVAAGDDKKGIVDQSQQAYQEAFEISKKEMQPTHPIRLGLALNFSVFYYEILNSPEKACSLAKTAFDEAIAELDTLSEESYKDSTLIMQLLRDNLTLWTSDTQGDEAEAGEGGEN
Procedure, shortened: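 Human 14-3-3ζ expressed from pQE30 in E. coli M15 (0.5 mM IPTG, 3 h, 37 °C), Ni-NTA purified, and stored in 10 mM phosphate pH 6.1 with 50 mM NaCl. Peptide held at 500 μM. Spectra taken with 512 scans, 16 dummy scans and a 10 s recycle delay. A 20 Hz exponential line broadening was applied before Fourier transformation.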

[4] = tested on: DN-PDE8A (D726A)–14-3-3ζ interaction; assay: Co-immunoprecipitation of DN-PDE8A with HA-14-3-3ζ in treated HEK293T cells; assay type: cell-based, human; conditions: forskolin 100 μM, 15 min; Fig. 3D
[5] = tested on: D726A PDE8A mutant (DN-PDE8A); conditions: cited from earlier work
[6] = target: 14-3-3ζ (UniProt P63104); assay: co-IP, anti-HA IP, Myc/FLAG blot; conditions: reference: wild type PDE8A; sites S359
[7] = target: KA14P (phosphorylated PDE8A peptide) (human); assay: NMR titration

Compound: CN(C)CCCn1cc(C2=C(c3c[nH]c4ccccc34)C(=O)NC2=O)c2ccccc21 [GX109203X]
- change of PDE8A–14-3-3ζ interaction, PKC activator/inhibitor ([1]; 15 min): no change of interaction

Compound: O=S(=O)(NCCNC/C=C/c1ccc(Br)cc1)c1cccc2cnccc12 [H89]
- association of PDE8A and 14-3-3ζ, PKA inhibitor ([1]; 100 μM, 15 min pretreatment, then forskolin 100 μM, 15 min, anti-HA IP, Fig. 3A): association decreased

Compound: CC(C)Cn1c(=O)n(C)c(=O)c2[nH]cnc21 [IBMX, 3-isobutyl-1-methylxanthine]
- sensitivity of PDE8A to inhibitor [2]: insensitive

Compound: CC(C)C[C@H](NC(=O)[C@H](COP(=O)(O)O)NC(=O)CNC(=O)[C@H](CCCCN)NC(=O)[C@H](CCCNC(=N)N)NC(=O)[C@H](CCCNC(=N)N)NC(=O)[C@H](CC(=O)O)NC(=O)[C@@H](N)CCCCN)C(=O)N[C@@H](CC(=O)O)C(=O)N[C@H](C(=O)N[C@@H](CCCCN)C(=O)N[C@@H](C)C(=O)N[C@H](C(=O)N[C@@H](C)C(=O)O)C(C)C)C(C)C [KA14P] (H-KDRRKG[pS]LDVKAVA-OH)
- Kd [3]: 11.3 ± 0.18 µM

Compound: CCCCCCCCCCCCCC(=O)O[C@@H]1[C@@H](C)[C@@]2(O)[C@@H](C=C(CO)C[C@]3(O)C(=O)C(C)=C[C@@H]23)[C@@H]2C(C)(C)[C@]12OC(C)=O [PMA, phorbol 12-myristate 13-acetate]
- change of PDE8A–14-3-3ζ interaction, PKC activator/inhibitor ([1]; 15 min): no change of interaction

Compound: C=C[C@@]1(C)CC(=O)[C@]2(O)[C@@]3(C)[C@@H](O)CCC(C)(C)[C@@H]3[C@H](O)[C@H](OC(C)=O)[C@@]2(C)O1 [forskolin]
- interaction of DN-PDE8A with 14-3-3ζ [4]: increased further
- phosphorylation of DN-PDE8A by PKA following treatment [5]: rapidly phosphorylated
- association of PDE8A and 14-3-3ζ, PKA activator ([1]; 100 μM, 15 min, serum-free, anti-HA IP, at least three repeats, Fig. 3A): increased association

Compound: COc1ccc(Cl)c(Nc2nc3ccccc3nc2NS(=O)(=O)c2cccc(NC(=O)C(C)(C)N)c2)c1 [pilaralisib]
- PDE8A–14-3-3ζ interaction, inhibitor of PI3K ([1]; 100 μM, 30 min, Fig. 3C): remained unchanged

Compound: PDE8A (phosphodiesterase 8A) (from UniProt O60658) S359A
- binding against the reference [6]: lost

Compound: insulin: human insulin; activator of PI3K
- PDE8A–14-3-3ζ interaction, activator of PI3K ([1]; 200 μM, 30 min, Fig. 3C): remained unchanged

Compound: purified recombinant 14-3-3ζ (from UniProt P63104 1-245) (natural protein)
- Kd [7]: 11.3 µM
